Results: ChEMBL document CHEMBL1140114, “Antitumor compounds based on a natural product consensus pharmacophore” (J Med Chem, 2008)
The source made the active and inactive calls. No cut-off for these calls is given here.

Legend:
A549 [1] = assay: Cytotoxicity against human A549 cells upto 5 uM after 72 hrs by XTT colorimetric assay; format: functional, cell-based
Procedure, shortened: (§1)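 Initial screen on a five-line panel (A549, COS-7, MCF-7, WiDr, NIH3T3). Compounds were tested at concentrations up to 5 µM. Read-out was percent inhibition of cell growth at the highest concentration, 5 µM.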

WiDr [2] = assay: Cytotoxicity against human WiDr cells upto 5 uM after 72 hrs by XTT colorimetric assay; format: functional, cell-based; procedure, shortened: as §1
NIH3T3 = assay: Cytotoxicity against mouse NIH3T3 cells upto 5 uM after 72 hrs by XTT colorimetric assay; format: cell-based; settings: nih3t3, 72 h; procedure, shortened: as §1
MCF7 [3] = assay: Cytotoxicity against human MCF7 cells upto 5 uM after 72 hrs by XTT colorimetric assay; format: functional, cell-based; procedure, shortened: as §1
[4] = Cytotoxicity against african green monkey COS7 cells upto 5 uM after 72 hrs by XTT colorimetric assay; format: cell-based; settings: chlorocebus aethiops, cos-7, 72 h; procedure, shortened: as §1
A549 [5] = assay: Cytotoxicity against human A549 cells after 72 hrs by XTT colorimetric assay; format: functional, cell-based; settings: A549, 72 h
Procedure, shortened: (§2)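 Seven-line tumour panel run with an XTT colorimetric cytotoxicity read-out; IC50 values estimated from the XTT data. Tissue origins: A549 lung carcinoma, MCF-7 breast cancer, OVCAR-3 ovarian cancer, PC-3 prostate cancer, WiDr colorectal cancer.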

MCF7 [6] = assay: Cytotoxicity against human MCF7 cells after 72 hrs by XTT colorimetric assay; format: functional, cell-based; settings: MCF7, 72 h; procedure, shortened: as §2
WiDr [7] = assay: Cytotoxicity against human WiDr cells after 72 hrs by XTT colorimetric assay
PC-3 = assay: Cytotoxicity against human PC3 cells after 72 hrs by XTT colorimetric assay; format: functional, cell-based; settings: PC-3, 72 h; procedure, shortened: as §2
OVCAR-3 = assay: Cytotoxicity against human OVCAR-3 cells after 72 hrs by XTT colorimetric assay; format: functional, cell-based; settings: OVCAR-3, 72 h; procedure, shortened: as §2
[8] = Cytotoxicity against human JeKo1 cells after 72 hrs by XTT colorimetric assay; format: functional, cell-based; settings: JeKo-1, 72 h
Procedure, shortened: (§3)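 Mantle cell lymphoma lines (JeKo-1, JVM-2), screened within a seven-line human tumour panel. Viability read out by XTT colorimetric cytotoxicity assay, with IC50 estimated from the resulting growth inhibition data.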

JVM-2 = assay: Cytotoxicity against human JVM2 cells after 72 hrs by XTT colorimetric assay; format: functional, cell-based; settings: JVM-2, 72 h; procedure, shortened: as §3
MCF7 [9] = assay: Cytotoxicity against human MCF7 cells at 5 uM after 72 hrs by XTT colorimetric assay; format: functional; procedure, shortened: as §1
A549 [10] = assay: Cytotoxicity against human A549 cells at 5 uM after 72 hrs by XTT colorimetric assay; format: functional; procedure, shortened: as §1

Compound	IC50 (A549 [5]) [nM]	IC50 (MCF7 [6]) [nM]	IC50 (WiDr [7]) [nM]	IC50 (PC-3) [nM]	IC50 (OVCAR-3) [nM]	other results
CC(=O)O[C@@H](C)/C=C\C(=O)N[C@H]1CC[C@@H](CNC(=O)OC[C@@H]2C[C@]3(CO3)CC(C)(C)O2)CC1						Activity (A549 [1]): inactive; Activity (WiDr [2]): inactive; Activity (NIH3T3): Not Active; Activity (MCF7 [3]): inactive; Activity [4]: Not Active
CC(=O)O[C@@H](C)/C=C\C(=O)N[C@@H]1C[C@H](C)[C@H](C/C=C(C)/C=C/[C@H]2O[C@](C)(O)C[C@@]3(CO3)[C@@H]2O)O[C@@H]1C	1.3	1.8				
CC[C@H](O)[C@@H](C)[C@H]1O[C@@H]1C[C@H](C)/C=C/C=C(\C)[C@H]1OC(=O)C[C@H](O)CC[C@@](C)(O)[C@@H](OC(C)=O)CC[C@@H]1C [PLADIENOLIDE B]	1.4	0.4	0.86	2.3	0.4	
CC(=O)O[C@@H](C)/C=C\C(=O)N[C@H]1CC[C@@H](C/C=C(C)/C=C/[C@@H]2C[C@]3(CO3)CC(C)(C)O2)CC1	4650	2290	2030	2120	1980	IC50 [8]: 100 nM; IC50 (JVM-2): 130 nM
CC(=O)O[C@@H](C)/C=C\C(=O)N[C@H]1CC[C@@H](COC(=O)OC[C@@H]2C[C@]3(CO3)CC(C)(C)O2)CC1						Activity (MCF7 [9]): 10%; Activity (A549 [10]): 10%
